From ChEMBL document CHEMBL1142362, “Synthesis and biological activity of simplified denoviose-coumarins related to novobiocin as potent inhibitors of heat-shock protein 90 (hsp90)” (Bioorg Med Chem Lett, 2008)
The source made the active and inactive calls. The calls are words filed in the database; no cut-off is given here.

Test system: MCF7
Experiment: Antiproliferative activity against human MCF7 cells after 72 hrs by MTT assay
Format: functional, cell-based
Conditions: MCF7, 72 h
How it was run: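 MCF-7 cells were seeded at 5000 cells/well and, after 24 h, exposed to serial dilutions for 72 h. Survival was read by MTT. IC50 is the concentration giving 50% growth inhibition versus vehicle-treated cells. Values are the means of three experiments run in sextuplicate, with standard deviation.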

| IC50 [µM] | Structure (SMILES) |
| --- | --- |
| 35 | Cc1ccc(S(=O)(=O)Oc2c(NC(=O)c3ccc4c(c3)C=CC(C)(C)O4)c(=O)oc3ccccc23)cc1 |
| 70 | Cc1ccc(S(=O)(=O)Oc2c(NC(=O)C3=Cc4ccccc4OC3)c(=O)oc3ccccc23)cc1 |
| 40 | COc1cc(C(=O)Nc2c(OS(=O)(=O)c3ccc(C)cc3)c3ccccc3oc2=O)cc(OC)c1OC |
| 75 | CCCC(=O)Nc1c(OS(=O)(=O)c2ccc(C)cc2)c2ccccc2oc1=O |
| 50 | CCCCCCCCCCCCC(=O)Nc1c(OS(=O)(=O)c2ccc(C)cc2)c2ccccc2oc1=O |

Test system: MCF7
Experiment: Inhibition of HSP90 in human MCF7 cells assessed as decrease in Raf-1 level at 100 uM after 16 hrs by Western blot analysis
Format: cell-based
Conditions: not given
How it was run: (§1)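 Treated MCF-7 cell lysates were immunoblotted using the primary antibodies ERα (HC20) and Raf-1 (C12), with detection by a peroxidase-labelled secondary antibody. The control lysate came from DMSO-exposed cells. A nonspecific band served as the loading control.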

| Structure (SMILES) | Activity |
| --- | --- |
| Cc1ccc(S(=O)(=O)Oc2c(NC(=O)c3ccc4c(c3)C=CC(C)(C)O4)c(=O)oc3ccccc23)cc1 | Active |
| COc1ccccc1CC(=O)Nc1c(O)c2ccccc2oc1=O | Active |
| Cc1ccc(S(=O)(=O)Oc2c(NC(=O)C3=Cc4ccccc4OC3)c(=O)oc3ccccc23)cc1 | Active |
| COc1ccc2cc(C(=O)Nc3c(O)c4ccccc4oc3=O)c(=O)oc2c1 | Active |
| COc1ccc(-c2c(NC(=O)c3cc(OC)c(OC)c(OC)c3)c(=O)oc3ccccc23)cc1 | inactive |
| COc1cc(C(=O)Nc2c(OS(=O)(=O)c3ccc(C)cc3)c3ccccc3oc2=O)cc(OC)c1OC | inactive |
| COc1cccc(OC)c1C(=O)Nc1c(O)c2ccccc2oc1=O | Active |
| CCCC(=O)Nc1c(OS(=O)(=O)c2ccc(C)cc2)c2ccccc2oc1=O | Active |
| CC1(C)C=Cc2cc(C(=O)Nc3c(O)c4ccccc4oc3=O)ccc2O1 | inactive |
| CC(=O)Nc1c(O)c2ccccc2oc1=O | Active |
| CCCC(=O)Nc1c(O)c2ccccc2oc1=O | inactive |
| CCCCCCCCCCCCC(=O)Nc1c(-c2cc(OC)c(OC)c(OC)c2)c2ccccc2oc1=O | inactive |
| CCCC(=O)Nc1c(-c2cc(OC)c(OC)c(OC)c2)c2ccccc2oc1=O | inactive |
| CC1(C)CCc2cc(C(=O)Nc3c(O)c4ccccc4oc3=O)ccc2O1 | Active |
| CCCCCCCCCCCCC(=O)Nc1c(-c2ccc(OC)cc2)c2ccccc2oc1=O | Active |
| COc1ccc(-c2c(NC(=O)c3ccc(OC)cc3OC)c(=O)oc3ccccc23)cc1 | inactive |
| CCCCCCCCCCCCC(=O)Nc1c(-c2ccc(Cl)cc2)c2ccccc2oc1=O | inactive |
| CCCCCCCCCCCCC(=O)Nc1c(OS(=O)(=O)c2ccc(C)cc2)c2ccccc2oc1=O | Active |

Test system: MCF7
Experiment: Reversal of inhibition of HSP90 in human MCF7 cells assessed as decrease in ERalpha level at 100 uM after 16 hrs in presence of MG132 by Western blot analysis
Format: cell-based
Conditions: not given

| Structure (SMILES) | Activity |
| --- | --- |
| Cc1ccc(S(=O)(=O)Oc2c(NC(=O)c3ccc4c(c3)C=CC(C)(C)O4)c(=O)oc3ccccc23)cc1 | Active |
| COc1ccccc1CC(=O)Nc1c(O)c2ccccc2oc1=O | Active |
| Cc1ccc(S(=O)(=O)Oc2c(NC(=O)C3=Cc4ccccc4OC3)c(=O)oc3ccccc23)cc1 | Active |
| COc1ccc2cc(C(=O)Nc3c(O)c4ccccc4oc3=O)c(=O)oc2c1 | Active |
| COc1cc(C(=O)Nc2c(OS(=O)(=O)c3ccc(C)cc3)c3ccccc3oc2=O)cc(OC)c1OC | Active |
| COc1cccc(OC)c1C(=O)Nc1c(O)c2ccccc2oc1=O | Active |
| CCCC(=O)Nc1c(OS(=O)(=O)c2ccc(C)cc2)c2ccccc2oc1=O | Active |
| CC(=O)Nc1c(O)c2ccccc2oc1=O | Active |
| CC1(C)CCc2cc(C(=O)Nc3c(O)c4ccccc4oc3=O)ccc2O1 | Active |
| CCCCCCCCCCCCC(=O)Nc1c(-c2ccc(OC)cc2)c2ccccc2oc1=O | Active |
| CCCCCCCCCCCCC(=O)Nc1c(OS(=O)(=O)c2ccc(C)cc2)c2ccccc2oc1=O | Active |

Test system: MCF7
Experiment: Inhibition of HSP90 in human MCF7 cells assessed as decrease in ERalpha level at 100 uM after 16 hrs by Western blot analysis
Format: cell-based
Conditions: not given
How it was run: as §1

| Structure (SMILES) | Activity |
| --- | --- |
| Cc1ccc(S(=O)(=O)Oc2c(NC(=O)c3ccc4c(c3)C=CC(C)(C)O4)c(=O)oc3ccccc23)cc1 | Active |
| COc1ccccc1CC(=O)Nc1c(O)c2ccccc2oc1=O | Active |
| Cc1ccc(S(=O)(=O)Oc2c(NC(=O)C3=Cc4ccccc4OC3)c(=O)oc3ccccc23)cc1 | Active |
| COc1ccc2cc(C(=O)Nc3c(O)c4ccccc4oc3=O)c(=O)oc2c1 | Active |
| COc1ccc(-c2c(NC(=O)c3cc(OC)c(OC)c(OC)c3)c(=O)oc3ccccc23)cc1 | inactive |
| COc1cc(C(=O)Nc2c(OS(=O)(=O)c3ccc(C)cc3)c3ccccc3oc2=O)cc(OC)c1OC | Active |
| COc1cccc(OC)c1C(=O)Nc1c(O)c2ccccc2oc1=O | Active |
| CCCC(=O)Nc1c(OS(=O)(=O)c2ccc(C)cc2)c2ccccc2oc1=O | Active |
| CC1(C)C=Cc2cc(C(=O)Nc3c(O)c4ccccc4oc3=O)ccc2O1 | inactive |
| CC(=O)Nc1c(O)c2ccccc2oc1=O | Active |
| CCCC(=O)Nc1c(O)c2ccccc2oc1=O | inactive |
| CCCCCCCCCCCCC(=O)Nc1c(-c2cc(OC)c(OC)c(OC)c2)c2ccccc2oc1=O | inactive |
| CCCC(=O)Nc1c(-c2cc(OC)c(OC)c(OC)c2)c2ccccc2oc1=O | inactive |
| CC1(C)CCc2cc(C(=O)Nc3c(O)c4ccccc4oc3=O)ccc2O1 | Active |
| CCCCCCCCCCCCC(=O)Nc1c(-c2ccc(OC)cc2)c2ccccc2oc1=O | Active |
| COc1ccc(-c2c(NC(=O)c3ccc(OC)cc3OC)c(=O)oc3ccccc23)cc1 | inactive |
| CCCCCCCCCCCCC(=O)Nc1c(-c2ccc(Cl)cc2)c2ccccc2oc1=O | inactive |
| CCCCCCCCCCCCC(=O)Nc1c(OS(=O)(=O)c2ccc(C)cc2)c2ccccc2oc1=O | Active |

Test system: MELN
Experiment: Effect on estradiol-induced transcription in human MELN cells assessed as increase in luciferase activity at 200 uM after 18 hrs relative to control
Format: functional, cell-based
Conditions: not given
How it was run: (§2)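 MELN breast cancer cells were treated for 18 h with the compounds, with or without 0.1 nM estradiol. Luciferase activity was measured and expressed as fold induction relative to untreated control cells.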

| Structure (SMILES) | Activity |
| --- | --- |
| CC1(C)C=Cc2cc(C(=O)Nc3c(O)c4ccccc4oc3=O)ccc2O1 | Active |

Test system: MCF7
Experiment: Inhibition of HSP90 in human MCF7 cells assessed as decrease in progesterone receptor A level
Format: cell-based
Conditions: not given
How it was run: (§3)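 MCF-7 cells were exposed to increasing concentrations, and lysates were immunoblotted for PRA and PRB with a PR (Ab-8) primary antibody and a peroxidase-labelled secondary antibody. The control was a DMSO-exposed lysate. A nonspecific band served as the constant loading reference.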

| Structure (SMILES) | Activity |
| --- | --- |
| Cc1ccc(S(=O)(=O)Oc2c(NC(=O)c3ccc4c(c3)C=CC(C)(C)O4)c(=O)oc3ccccc23)cc1 | Active |

Test system: MCF7
Experiment: Inhibition of HSP90 in human MCF7 cells assessed as decrease in progesterone receptor B level
Format: cell-based
Conditions: not given
How it was run: as §3

| Structure (SMILES) | Activity |
| --- | --- |
| Cc1ccc(S(=O)(=O)Oc2c(NC(=O)c3ccc4c(c3)C=CC(C)(C)O4)c(=O)oc3ccccc23)cc1 | Active |

Test system: MELN
Experiment: Effect on estradiol-induced transcription in human MELN cells assessed as inhibition of luciferase activity at 200 uM after 18 hrs relative to control
Format: functional, cell-based
Conditions: not given
How it was run: as §2

| Structure (SMILES) | Activity |
| --- | --- |
| Cc1ccc(S(=O)(=O)Oc2c(NC(=O)c3ccc4c(c3)C=CC(C)(C)O4)c(=O)oc3ccccc23)cc1 | Active |
| COc1ccccc1CC(=O)Nc1c(OS(=O)(=O)c2ccc(C)cc2)c2ccccc2oc1=O | Active |
| Cc1ccc(S(=O)(=O)Oc2c(NC(=O)C3=Cc4ccccc4OC3)c(=O)oc3ccccc23)cc1 | Active |
| COc1cc(C(=O)Nc2c(OS(=O)(=O)c3ccc(C)cc3)c3ccccc3oc2=O)cc(OC)c1OC | Active |
| CCCC(=O)Nc1c(OS(=O)(=O)c2ccc(C)cc2)c2ccccc2oc1=O | Active |
| CCCC(=O)Nc1c(O)c2ccccc2oc1=O | Active |
| CCCCCCCCCCCCC(=O)Nc1c(OS(=O)(=O)c2ccc(C)cc2)c2ccccc2oc1=O | Active |
